This passage reports inhibition and IC50 results from PubChem BioAssay AID624398 (The Scripps Research Institute Molecular Screening Center, 2012).

Usually inhibition stands for the relative decrease from the control value, in per cent. The IC50 is the concentration needed to halve the response being measured.

Molecules are shown by their SMILES. Active and inactive are the calls of the source.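 How the source made its calls: active means estrogen-induced reporter signal reduced by at least 20%; inactive means reduction of reporter signal under 20%.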

Test system in one assay: not listed separately
In words: suppression of estradiol-induced ERE reporter expression – BG1Luc4E2 ovarian carcinoma cells, luminescence, set 2, counter-screen for AHR activator project, late-stage follow-up (AID 624398). Particulars: BG1Luc4E2 ERE-luciferase, estradiol-induced, luminescence, 24 h; at 10 µM; active compounds read high. Put shortly:
(§1)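 Material: 2xERE luciferase reporter / Reagent: estradiol stimulus at 1 nM / Timing: compound and estradiol exposure 24 h at 37 °C / Signal: luciferase luminescence measured after cell lysis / Replication: triplicate wells for the 10 µM dose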
Regarding `COc1ccc(Nc2cc(Cl)nc(N)n2)cc1OC`, the inhibition is -18.4% (inactive).

As to `Cc1cccc(NC(=O)c2cc(-c3ccc(C)cc3O)n[nH]2)c1`, the inhibition is -95.6% (inactive).

Consider `COc1ccc(Nc2cc(Cl)nc(N)n2)cc1`, for which the inhibition is -52.4% (inactive).

In the case of `Nc1nc(Cl)cc(Nc2ccc(Oc3ccccc3)cc2)n1`, the inhibition was -6.3% (inactive).

Consider `Cc1cc(Br)cc(C)c1Nc1ccnc(Nc2ccc(C#N)cc2)n1`, for which the inhibition was 92.9%.

With `CCOc1ccccc1NC(=O)c1ccc(C(=O)Nc2ccccc2OCC)nc1`, the inhibition is -45.6% (inactive).

Take `Nc1nc(Cl)cc(Nc2ccccc2F)n1`: the inhibition is 8% (inactive).

As for `Cc1cc(Nc2ccc(F)cc2)nc(N)n1`, the inhibition is 15.8% (inactive).

`Cc1ccc(NC(=O)c2ccc(C(=O)Nc3ccc(C)cc3C)nc2)c(C)c1`: the inhibition was 33.6%.

As to `O=C(CSc1nc2ccccc2s1)Nc1ccc(Cl)cn1`, the inhibition is 38.8%.

Regarding `COc1ccc(O)c(-c2cc(-c3cccs3)[nH]n2)c1`, the inhibition was 43.1%.

Regarding `COc1ccc(-c2cc(-c3ccc(C)cc3O)[nH]n2)cc1`, the inhibition is 40.9%.

Regarding `COc1ccc(Cl)cc1NC(=O)c1ccc(C(=O)Nc2cc(Cl)ccc2OC)nc1`, the inhibition was 79.6%.

`O=C(CSc1nc2ccccc2s1)Nc1ccccn1`: the inhibition is 79%.

For the compound `CCOC(=O)c1c(C)nn(-c2cc(Cl)ccc2Cl)c1C`, the inhibition is 29%.

`Cc1ccc(O)c(-c2cc(-c3ccccc3Cl)[nH]n2)c1`: the inhibition was 66.3%.

Take `COc1ccc(NC(=O)c2ccc(C(=O)Nc3ccc(OC)cc3OC)nc2)c(OC)c1`: the inhibition is 19.4% (inactive).

As for `Cc1ccnc(NC(=O)CSc2nc3ccccc3s2)c1`, the inhibition is 16.1% (inactive).

Regarding `Cc1cccc(C)c1NC(=O)c1ccc(C(=O)Nc2c(C)cccc2C)nc1`, the inhibition is -12.6% (inactive).

On to `Cc1csc(SCC(=O)Nc2ccccn2)n1`, for which the inhibition is 12.2% (inactive).

Take `O=C(CSc1nc(-c2ccc(F)cc2)cs1)Nc1ccccn1`: the inhibition is -26.7% (inactive).

As for `CN(Cc1cc(-c2cccs2)n[nH]1)Cc1coc2ccccc2c1=O`, the inhibition was -31.1% (inactive).

For the next assay, the system named is BG1Luc4E2 ERE-luciferase, estradiol-induced, luminescence, 24 h. The description is as above.
Details: not given
Put shortly: as §1
Consider `Cc1ccc(-c2cc(-c3ccc(F)cc3)n[nH]2)c(O)c1`, for which the concentration for half-maximal inhibition (IC50) was 20 µM.

With `Cc1ccc(-c2cc(-c3ccc(Cl)cc3)n[nH]2)c(O)c1`, the IC50 is 30 µM.
